Assay results of several laboratories.
Compare with care: the assays were run in different laboratories.
CDK7 with cyclin H: Cyclin-dependent kinase 7, with cyclin H (CDK7, Homo sapiens, UniProt P50613)
CDK7: Cyclin-dependent kinase 7 (CDK7, Homo sapiens, UniProt P50613)

| Structure (SMILES) | target | test | setting | quantity | value |
| --- | --- | --- | --- | --- | --- |
| O=c1cc(-c2ccccc2)oc2cc(O)cc(O)c12 | CDK7 with cyclin H | enzyme activity, inhibitor, ADP detection | 10 µM | inhibition | 58.8% |
| Cc1nc(Cc2cccc(C(F)(F)F)c2)sc1-c1ccc(C(N)=O)nc1 | CDK7 | cell-free assay, competition with immobilised ligand | 1 µM | remaining binding | 90% |
| COc1cc2oc(-c3ccccc3)cc(=O)c2c(OC)c1OC | CDK7 with cyclin H | enzyme activity, inhibitor, ADP detection | 10 µM | inhibition | 22.4% |
| CCN(CC)CCNC(=O)c1c(C)[nH]c(/C=C2\C(=O)Nc3ccc(F)cc32)c1C | CDK7 with cyclin H | cell-free assay | 0.5 µM | remaining signal | 73.4% |
| Cc1cc(NC(=O)c2cccc(S(F)(F)(F)(F)F)c2)cc(-n2ccn3nc(-c4cccnc4)cc23)c1 | CDK7 | cell-free assay, competition with immobilised ligand | 1 µM | remaining binding | 100% |
| CC(C)(C)c1nc2c(s1)c1nc(N)ncc1c1ccc(NS(=O)(=O)c3c(F)cccc3F)c(F)c12 | CDK7 with cyclin H | enzyme activity, inhibitor, radiometric | 1 µM | remaining activity | 123% |
| COC(=O)C1=CO[C@@H](C)[C@H]2CN3CCc4c([nH]c5ccccc45)[C@@H]3C[C@H]12 | CDK7 with cyclin H | enzyme activity, inhibitor, ADP detection | 10 µM | inhibition | -41.8% |
| Cc1ccc(C(=O)NCc2ccsc2)cc1C#Cc1cn(C(C)C)c2ncnc(N)c12 | CDK7 | enzyme activity, inhibitor | 1 µM | activity vs control | 94% |
| O=C1NC(=O)c2cc(Nc3ccc(F)cc3)c(Nc3ccc(F)cc3)cc21 | CDK7 with cyclin H | cell-free assay | 0.5 µM | remaining signal | 100% |
| C[C@@H]1CN(c2cc(-c3n[nH]c4ccc(OC5(C)CC5)cc34)ncn2)C[C@H](C)O1 | CDK7 | cell-free assay, competition with immobilised ligand | 0.1 µM | remaining binding | 56% |
| COc1c(-c2ccccc2)oc2c(ccc3occc32)c1=O | CDK7 with cyclin H | enzyme activity, inhibitor, ADP detection | 10 µM | inhibition | -0.1% |
| CO[C@@H](C)c1c(Nc2ccc([C@H](N(C)C(=O)C3CCS(=O)(=O)CC3)C(F)(F)F)cc2)cnc2cc(Cl)nn12 | CDK7 | cell-free assay, competition with immobilised ligand | 1 µM | remaining binding | 100% |
| Cc1sc(C(=O)NC2COC2)cc1-n1cc(NC(=O)Nc2c(F)cccc2Cl)cn1 | CDK7 with cyclin H | enzyme activity, inhibitor | 10 µM | remaining activity | 103% |
| Cc1ccc(Nc2nccc(N(C)c3ccc4c(C)n(C)nc4c3)n2)cc1S(N)(=O)=O | CDK7 with cyclin H | enzyme activity, inhibitor | 0.3 µM | inhibition | 8% |
| Nc1ncnc2occ(-c3ccc(NC(=O)Nc4cc(C(F)(F)F)ccc4F)cc3)c12 | CDK7 | cell-free assay, inhibitor | 20 µM | remaining signal | 0.9% |
| O=C(Nc1cnn(-c2csc(C(=O)NC3COC3)c2)c1)Nc1ccccc1Cl | CDK7 with cyclin H | enzyme activity, inhibitor | 5 µM | remaining activity | 99.7% |
| Cc1cc(NC(=O)c2cccc3cc(-c4cccc5[nH]nc(N)c45)ccc23)ccc1F | CDK7 | enzyme activity, inhibitor | 0.1 µM | activity vs control | 117% |
| COc1ccc(-c2coc3cc(O)cc(O)c3c2=O)cc1 | CDK7 with cyclin H | enzyme activity, inhibitor, ADP detection | 10 µM | inhibition | 41.3% |
| CN1CCN(c2cnc3c(C4CCN(C(=O)c5ccc(OC(F)(F)F)cc5N)CC4)ncnc3c2)CC1 | CDK7 | cell-free assay, competition with immobilised ligand | 1 µM | remaining binding | 89% |
| C=C1CC[C@@H]2[C@](C)(CO)[C@H](O)CC[C@@]2(C)[C@@H]1CCC1=CCOC1=O | CDK7 with cyclin H | enzyme activity, inhibitor, ADP detection | 10 µM | inhibition | 22.8% |
| C[C@H](c1ccnc(Nc2nc3ccc(-c4cc(N(C)C)ncn4)cc3[nH]2)c1)N1CCN(C(=O)CC(F)(F)F)CC1 | CDK7 | cell-free assay, competition with immobilised ligand | 0.1 µM | remaining binding | 93% |
| Cc1cnc(NC2CCOCC2)nc1-n1cnc(C(=O)NC(CN)c2cc(F)cc(Cl)c2)c1 (stereo not drawn) | CDK7 | enzyme activity, inhibitor, radiometric | 1 µM | remaining activity | 16% |
| CCCOc1ccc(OC)c(F)c1C(=O)c1ccc(C(=O)N[C@@H]2CNC[C@H]2NC(=O)c2ccc3[nH]ncc3c2)cc1 | CDK7 | enzyme activity, inhibitor | 10 µM | remaining activity | 13% |
| O=c1cc(-c2ccccc2)oc2ccccc12 | CDK7 with cyclin H | enzyme activity, inhibitor, ADP detection | 10 µM | inhibition | 41.7% |
| CNC(=O)Nc1ccc2c(c1)[C@@]1(CC2)OC(=O)N(CC(=O)N(Cc2ccc(F)cc2)[C@@H](C)C(F)(F)F)C1=O | CDK7 | cell-free assay, competition with immobilised ligand | 1 µM | remaining binding | 76% |
| CNC(=O)c1cc(Oc2ccc(NC(=O)Nc3ccc(Cl)c(C(F)(F)F)c3)cc2)ccn1 | CDK7 with cyclin H | enzyme activity, inhibitor | 0.3 µM | inhibition | -3% |
| CCS(=O)(=O)c1cc2cc(C[C@@](O)(CC(C)(C)c3ccc(F)cc3C(N)=O)C(F)(F)F)[nH]c2cn1 | CDK7 | cell-free assay, competition with immobilised ligand | 1 µM | remaining binding | 99% |
| COc1cc(Nc2c(C#N)cnc3cc(OCCCN4CCN(C)CC4)c(OC)cc23)c(Cl)cc1Cl | CDK7 with cyclin H | cell-free assay | 0.5 µM | remaining signal | 113% |
| CCCCNc1ncc2c(-c3ccc(F)cc3)nn(C[C@H]3CC[C@H](N)CC3)c2n1 | CDK7 | target engagement in cells, inhibitor, chemoproteomics | 20 mM | inhibition | 31.5% |
| Cc1cc(=O)c2c(O)cc(O)cc2o1 | CDK7 with cyclin H | enzyme activity, inhibitor, ADP detection | 10 µM | inhibition | 29.4% |
